Screening results from PubChem BioAssay.
SMARCA2 activ: SMARCA2 function activation, primary screen. activation, % at 9.1 µM. AID 652017. MG213 cells, MMTV-luciferase reporter, dexamethasone, overnight. 1% of 370,000 active; in the data active = activation above about 7.8%;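 also: 0% = vehicle wells and 100% = reference activator wells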
MC4R ag barr: agonists of human melanocortin 4 receptor (MC4R) beta-arrestin; P32245; U2OS MC4R beta-arrestin complementation, luminescence; percent of melanotan II response, DMSO zero; activation, % at 8.9 µM; 0.98% of 360,000 active;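 active = activation above a per-plate cutoff, the mean activation of sample wells on that plate plus 3 SD, cut at about 8% in these data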
Target sequence (P32245 whole entry, looked up): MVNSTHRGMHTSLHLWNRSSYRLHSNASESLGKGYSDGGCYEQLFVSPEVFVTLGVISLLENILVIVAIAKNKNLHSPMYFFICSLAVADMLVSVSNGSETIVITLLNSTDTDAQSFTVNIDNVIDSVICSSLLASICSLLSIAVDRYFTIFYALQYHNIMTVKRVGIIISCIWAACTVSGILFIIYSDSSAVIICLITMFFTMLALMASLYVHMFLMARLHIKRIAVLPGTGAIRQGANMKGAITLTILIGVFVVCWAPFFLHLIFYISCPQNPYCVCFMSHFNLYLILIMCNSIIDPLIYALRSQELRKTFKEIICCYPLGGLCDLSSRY
MC4R antag cAMP: blocks human MC4R cAMP signaling | inhibition, % at 6.5 µM | 0.48% of 360,000 active | MC4R-expressing cells, MTII-stimulated cAMP, LANCE TR-FRET | P32245;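 active = inhibition above its plate's cutoff, the mean of tested wells on that plate plus 3 SD, cut at about 29% in these data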;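 also: 0% = Melanotan II alone and 100% = Melanotan II plus saturating MCL0020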
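System: U2OS-MC4R stable cell line; Technique: Eu-cAMP/anti-cAMP TR-FRET, emission 671 nm; Repeats: single well per compound; Also added: Melanotan II; Dosing: one concentration, 6.5 µM nominal; Schedule: 30-min compound, 1-h challenge, 1-h detection, room temperature.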
CFTR F508del cor: CFTR F508del correction in bronchial cells | CFBE cells, YFP halide quenching; stimulated with forskolin plus potentiator P3; % fluorescence drop versus neutral controls | activity (quench increase), % at 7.58 µM | 0.36% of 350,000 active;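 active = mean added fluorescence quench of at least 8% versus neutral control, with both replicates also reaching 8%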;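 also: cells transiently co-express mutant CFTR-F508del with the halide-sensitive YFP; corrector assay measuring rescue of mutant channel to the surface after 24 h compound exposure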
SMARCA2 conf: SMARCA2 activation, confirmation screen; shares compounds with SMARCA2 activ; MG213 cells, MMTV-luciferase with dexamethasone, luminescence, overnight; MG213 cells expressing E1A, Rb sequestered; DMSO wells 0%, reference activator 100%; activation, % at 9.1 µM; 30% of 3,500 active; AID 652260;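 active = activation above its plate's cutoff, the mean activation of tested wells plus 3 SD, cut at about 7.9% in these data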
VP16 Luc act: GAL4-VP16 reporter activation counter-screen; HEK293 GAL4-VP16 pG5luc reporter, luciferase luminescence; scaled: DMSO wells 0%, SAHA wells 100%; shares compounds with SMARCA2 activ; activation, % at 9.1 µM; 41% of 3,500 active;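 active = activation above the solvent-only control well mean plus 3 SD, averaged across control plates, cut at about 5.2% in these data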
* marks the source's active call; other numbers are inactive results; x = no result given. The list is not random: actives were taken first. Their share in the collection is about 2.1%.

SMILES	SMARCA2 activ	MC4R ag barr	MC4R antag cAMP	CFTR F508del cor	SMARCA2 conf	VP16 Luc act
C[C@@H]1CN([C@H](C)CO)C(=O)c2cc(-c3ccc(C#N)cc3)cnc2O[C@@H]1CN(C)CC1CCCC1	x	x	x	1	x	x
C[C@H](CO)N1C[C@H](C)[C@@H](CN(C)C(=O)Nc2ccccc2)Oc2ccc(NC(=O)Nc3cccc4ccccc34)cc2CC1=O	x	x	x	-1	x	x
CCOCCN1CCN(c2c(C)c(C)nc3cc(-c4cc(OC)cc(OC)c4)nn23)CC1	5	-3	-4	5	x	x
COc1ccc(CN(C)CC(=O)Nc2ccccc2C(F)(F)F)cc1	-1	1	16	7	x	x
O=C(O)c1ccc2nc(-c3ccccc3)c(-c3ccccc3)nc2c1	10*	-1	16	x	4	2
COc1ccc(NC(=O)Nc2cccc3c2O[C@@H](CN(C)C)[C@H](C)CN([C@H](C)CO)C3=O)cc1	x	x	x	1	x	x
CCOc1ccc(C(=O)NCC(C)CN(C)C)cc1OCC (configuration not stated)	9.4*	0	-4	x	-2	2
CCC1C(=O)n2nc(-c3ccccc3)cc2N=C1C (configuration not stated)	10*	-2	13	-1	12*	9.2*
O=C(C[C@@H]1CC[C@@H]2[C@H](COC[C@H](O)CN2C(=O)c2cnccn2)O1)NCc1ccccc1	x	x	x	-3	x	x
Cc1cccc(NC(=O)C2(c3ccccc3)CCOCC2)c1	-2	-1	-1	1	x	x
CO[C@H]1CN(C)C(=O)c2cc(NS(=O)(=O)c3cn(C)cn3)ccc2OC[C@@H](C)N(C)C[C@H]1C	x	x	x	3	x	x
COC(=O)C[C@@H]1CC[C@H]2[C@@H](COc3ccc(NC(=O)c4cccc(F)c4)cc3C(=O)N2C)O1	x	x	x	1	x	x
N#Cc1ccccc1OCC(=O)Nc1ccc2c(c1)OCO2	9.0*	2	11	3	18*	7.6*
COc1ccc(NC(=O)Nc2ccc3c(c2)C(=O)N([C@@H](C)CO)C[C@H](C)[C@@H](CN(C)C(=O)NC2CCCCC2)OCCCC[C@H](C)O3)cc1	x	x	x	-2	x	x
COCC(=O)N1C[C@H](C)[C@@H](OC)CN(C)C(=O)c2ccc(NC(=O)c3cc(C)on3)cc2OC[C@@H]1C	x	x	x	0	x	x
Clc1ccc(-c2csc(Nc3ccccc3)[n+]2Cc2ccco2)c(Cl)c1	9.0*	-1	15	-4	4	6.1*
CCC(OCC(O)CN1CCN(CCN2C(=O)c3cccc4cccc(c34)C2=O)CC1)c1ccccc1 (configuration not stated)	9.4*	7	6	x	1	5
CCOC(=O)CCC(=O)Nc1ccc(S(=O)(=O)N2CCCC2)cc1	-3	0	5	7	x	x
O=C(Nc1ccc2oc(-c3ccccc3Cl)nc2c1)c1cncc(Br)c1	8.1*	-1	3	x	0	5
C/C=C/c1ccc([C@H]2[C@@H](CO)N(C(C)=O)C23CN(C(=O)NC2CCCC2)C3)cc1	x	x	x	-1	x	x
O=C(Nc1ccc(-c2cn3c(n2)SCC3)cc1)c1ccco1	14*	1	-1	2	8	10*
C[C@@H]1CN([C@@H](C)CO)C(=O)Cc2cc(NC(=O)c3ccncc3)ccc2O[C@H]1CN(C)S(=O)(=O)c1ccc(F)cc1	x	x	x	-3	x	x
Cc1noc(C)c1NC(=O)Nc1cccc2c1O[C@@H](CN(C)C)[C@H](C)CN([C@H](C)CO)C2=O	x	x	x	0	x	x
CCN1CCN(Cc2ccc(NC(=O)c3cc(NC(=O)c4cc(-c5ccc(OC)cc5)n[nH]4)cc(OC)c3)cc2C(F)(F)F)CC1	4	0	-1	-1	x	x
O=C(Nc1nc2cc3c(cc2s1)OCO3)c1cccc(N2C(=O)CCC2=O)c1	4	2	9	-2	x	x
SMILES	SMARCA2 activ	MC4R ag barr	MC4R antag cAMP	CFTR F508del cor	SMARCA2 conf	VP16 Luc act
CCOc1ccccc1NC(=O)COC(=O)/C=C/c1cccs1	-1	0	7	-1	x	x
Cc1ccc(S(=O)(=O)N(C)C[C@@H]2OCCCC[C@H](C)Oc3ccc(NC(=O)CCC(F)(F)F)cc3C(=O)N([C@@H](C)CO)C[C@@H]2C)cc1	x	x	x	2	x	x
COc1ccc(CNC(=O)C(C)Sc2nc3ccccc3c(=O)n2CCCN2CCOCC2)cc1 (configuration not stated)	11*	-3	1	-4	-2	-1
Cc1occc1C(=O)N/N=C/C=C\c1ccccc1[N+](=O)[O-]	8.9*	-1	5	-2	-3	1
O=c1ccc(Cc2ccccn2)n[nH]1	9.5*	-1	-1	x	-3	-2
CCOc1ccc(NC(=O)CCNS(=O)(=O)c2ccc3c(c2)oc(=O)n3C)cc1	8.0*	0	1	-4	-1	-1
O=C(C[C@H]1C[C@@H]2c3cc(NC(=O)C4CCOCC4)ccc3O[C@@H]2[C@H](CO)O1)NCc1ccccc1	x	x	x	2	x	x
C[C@H]1CN([C@@H](C)CO)C(=O)c2cc(-c3ccccc3)cnc2O[C@@H]1CN(C)C(=O)C1CCCCC1	x	x	x	0	x	x
COc1cccc(NC(=O)c2ccc3nsnc3c2)c1	8.1*	-1	10	0	4	10*
CO[C@H]1CN(C)C(=O)c2cc(NC(=O)NC(C)C)ccc2OC[C@H](C)N(C)C[C@H]1C	x	x	x	1	x	x
Cc1ccnc(NC(=O)CNC(=O)c2ccc(C)s2)c1	9.8*	2	1	-1	4	6.7*
C/C(=N\Nc1nccnc1Cl)c1ccc(F)cc1	8.9*	1	-1	-1	10*	12*
CO[C@@H]1CN(C)C(=O)c2cc(NC(=O)Nc3cccc(Cl)c3)ccc2OC[C@H](C)N(C)C[C@H]1C	x	x	x	-1	x	x
COc1cccc(-c2cnc3c(NC(C)=O)cc(-c4cccc(NS(C)(=O)=O)c4)cn23)c1	4	8	11	3	x	x
CCOC(=O)Nc1ccc(NC(=O)c2ccccc2F)cc1	9.0*	-2	-8	-2	9.5*	8.5*
COc1cc(/C=C/c2nc3ccccc3c(=O)[nH]2)ccc1O	9.0*	1	-11	0	13*	12*
O=[N+]([O-])c1ccc(N/N=C/c2cccc(O)c2O)cc1	-1	-5	-1	-2	x	x
Cn1sccc1=O	9.4*	-1	-3	0	17*	2
Cc1cccc(NC(=O)Cn2c(=O)oc3ccccc32)c1	8.8*	-1	-1	x	-3	1
COc1cccc(-c2cnc3c(NC=O)cc(-c4ccc(N5CCN(C)CC5)cc4)cn23)c1	15*	0	-6	4	37*	3
CCOc1ccc(C(=O)/C=C/Nc2ccc(S(=O)(=O)N=C(N)N)cc2)cc1	8.1*	1	10	x	-1	1
COCC1CCCCN1Cc1cn[nH]c1-c1ccc2cc(OC)ccc2c1 (configuration not stated)	11*	-2	7	0	3	4
Cc1ccc(-n2c(SCC(N)=O)nc3c(c2=O)C2(CCCC2)Cc2ccccc2-3)cc1	8.0*	3	24	x	-2	-1
